Results: ChEMBL document CHEMBL3804761, “Synthesis of a stable and orally bioavailable englerin analogue” (Bioorg Med Chem Lett, 2016)

Legend:
Type in all cases: functional
[1] = tested on: NCI/ADR-RES; assay: Growth inhibition of human NCI/ADR-RES cells incubated for 48 hrs by sulforhodamine B assay
Method in brief: (§1)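 NCI 60-cell-line panel, standard protocol. Cells exposed to compound for two days, growth read by sulforhodamine B staining. Tested at five 10-fold dilutions, top concentration 100 µM, to give dose-response curves.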

[2] = tested on: MDA-MB-231; assay: Growth inhibition of human MDA-MB-231 cells incubated for 48 hrs by sulforhodamine B assay; conditions: MDA-MB-231, 48 h; method in brief: as §1
[3] = Growth inhibition of human RPMI8226 cells incubated for 48 hrs by sulforhodamine B assay; conditions: RPMI-8226, 48 h; method in brief: as §1
[4] = tested on: NCI-H460; assay: Growth inhibition of human NCI-H460 cells assessed as cell growth at 10 uM incubated for 48 hrs by sulforhodamine B assay relative to control; conditions: NCI-H460, 48 h, read-out: Activity
Method in brief: (§2)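 Run in the standard NCI 60-cell-line screen. Cells were exposed to drug for two days, and the read-out was sulforhodamine B staining. Compound was tested at a single final concentration of 10 µM in every line, and results are reported as growth percent.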

[5] = tested on: MDA-MB-231; assay: Growth inhibition of human MDA-MB-231 cells assessed as cell growth at 10 uM incubated for 48 hrs by sulforhodamine B assay relative to control; conditions: MDA-MB-231, 48 h, read-out: Activity; method in brief: as §2
[6] = tested on: 786-0; assay: Growth inhibition of human 786-0 cells assessed as cell growth at 10 uM incubated for 48 hrs by sulforhodamine B assay relative to control; conditions: 786-0, 48 h, read-out: Activity; method in brief: as §2
[7] = tested on: NCI-H23; assay: Growth inhibition of human NCI-H23 cells assessed as cell growth at 10 uM incubated for 48 hrs by sulforhodamine B assay relative to control; conditions: NCI-H23, 48 h, read-out: Activity; method in brief: as §2
[8] = Growth inhibition of human OVCAR5 cells incubated for 48 hrs by sulforhodamine B assay; conditions: OVCAR-5, 48 h; method in brief: as §1
[9] = Growth inhibition of human HCT15 cells incubated for 48 hrs by sulforhodamine B assay; conditions: HCT-15, 48 h; method in brief: as §1
[10] = tested on: NCI-H23; assay: Growth inhibition of human NCI-H23 cells incubated for 48 hrs by sulforhodamine B assay; conditions: NCI-H23, 48 h; method in brief: as §1
[11] = tested on: NCI-H522; assay: Growth inhibition of human NCI-H522 cells incubated for 48 hrs by sulforhodamine B assay; conditions: NCI-H522, 48 h; method in brief: as §1
[12] = Growth inhibition of human HOP92 cells incubated for 48 hrs by sulforhodamine B assay; conditions: HOP-92, 48 h; method in brief: as §1
[13] = Growth inhibition of human SNB75 cells assessed as cell growth at 10 uM incubated for 48 hrs by sulforhodamine B assay relative to control; conditions: SNB-75, 48 h, read-out: Activity; method in brief: as §2
[14] = Growth inhibition of human BT549 cells assessed as cell growth at 10 uM incubated for 48 hrs by sulforhodamine B assay relative to control; conditions: BT-549, 48 h, read-out: Activity; method in brief: as §2
[15] = tested on: A549; assay: Growth inhibition of human A549/ATCC cells assessed as cell growth at 10 uM incubated for 48 hrs by sulforhodamine B assay relative to control; conditions: A549, 48 h, read-out: Activity; method in brief: as §2
[16] = tested on: MCF7; assay: Growth inhibition of human MCF7 cells incubated for 48 hrs by sulforhodamine B assay; conditions: MCF7, 48 h; method in brief: as §1
[17] = tested on: CCRF-CEM; assay: Growth inhibition of human CCRF-CEM cells incubated for 48 hrs by sulforhodamine B assay; method in brief: as §1
[18] = tested on: KM12; assay: Growth inhibition of human KM12 cells incubated for 48 hrs by sulforhodamine B assay; conditions: KM12, 48 h; method in brief: as §1
[19] = tested on: M14; assay: Growth inhibition of human M14 cells incubated for 48 hrs by sulforhodamine B assay; conditions: M14, 48 h; method in brief: as §1
[20] = tested on: Malme-3M; assay: Growth inhibition of human MALME-3M cells assessed as cell growth at 10 uM incubated for 48 hrs by sulforhodamine B assay relative to control; conditions: read-out: Activity; method in brief: as §2
[21] = tested on: ACHN; assay: Growth inhibition of human ACHN cells assessed as cell growth at 10 uM incubated for 48 hrs by sulforhodamine B assay relative to control; conditions: read-out: Activity; method in brief: as §2
[22] = Growth inhibition of human SW620 cells assessed as cell growth at 10 uM incubated for 48 hrs by sulforhodamine B assay relative to control; conditions: SW-620, 48 h, read-out: Activity; method in brief: as §2
[23] = Growth inhibition of human IGROV1 cells incubated for 48 hrs by sulforhodamine B assay; conditions: IGROV-1, 48 h; method in brief: as §1
[24] = tested on: SR; assay: Growth inhibition of human SR cells incubated for 48 hrs by sulforhodamine B assay
Method in brief: (§3)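 Tested in the standard NCI 60-cell-line protocol with two-day drug exposure and a sulforhodamine B endpoint. Compounds were first screened at a single final concentration of 10 µM, reported as growth percent. They were then run as five 10-fold dilutions starting from a high concentration of 100 µM to give dose-response curves.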

[25] = tested on: A549; assay: Growth inhibition of human A549/ATCC cells incubated for 48 hrs by sulforhodamine B assay; conditions: A549, 48 h; method in brief: as §1
[26] = tested on: A498; assay: Growth inhibition of human A498 cells incubated for 48 hrs by sulforhodamine B assay; conditions: A498, 48 h
[27] = Growth inhibition of human UACC62 cells assessed as cell growth at 10 uM incubated for 48 hrs by sulforhodamine B assay relative to control; conditions: UACC-62, 48 h, read-out: Activity
Method in brief: (§4)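 NCI 60-cell line standard protocol, one-dose screen: single final concentration 10 µM, 2-day drug exposure, sulforhodamine B (SRB) endpoint; read-out is growth percent relative to untreated control.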

[28] = tested on: U-251; assay: Growth inhibition of human U251 cells assessed as cell growth at 10 uM incubated for 48 hrs by sulforhodamine B assay relative to control; conditions: U-251, 48 h, read-out: Activity; method in brief: as §4
[29] = tested on: U-251; assay: Growth inhibition of human U251 cells incubated for 48 hrs by sulforhodamine B assay; conditions: U-251, 48 h; method in brief: as §3
[30] = read-out: pLC50 (the source's name) (converted)

SMILES: CC(C)[C@@]12C[C@@H](NC(=O)CO)[C@@](C)(O1)[C@@H]1CC[C@@H](C)[C@H]1[C@@H]2OC(=O)/C=C/c1ccccc1
- GI50 [1]: 3.47 µM
- LC50 [1]: > 50.1 µM
- TGI ([1]; read-out: pTGI (converted)): > 50.1 µM
- GI50 [2]: 24.5 µM
- CC50 [2, 30]: > 50.1 µM
- TGI ([2]; read-out: pTGI (converted)): > 50.1 µM
- GI50 [3]: 11.5 µM
- CC50 [3, 30]: > 50.1 µM
- TGI ([3]; read-out: pTGI (converted)): 42.7 µM
- growth at 10 µM [4]: 108%
- growth at 10 µM [5]: 97.2%
- growth at 10 µM [6]: 73.1%
- growth at 10 µM [7]: 81.9%
- GI50 [8]: 23.4 µM
- LC50 [8]: > 50.1 µM
- TGI ([8]; read-out: pTGI (converted)): > 50.1 µM
- GI50 [9]: 16.6 µM
- LC50 [9]: > 50.1 µM
- TGI ([9]; read-out: pTGI (converted)): > 50.1 µM
- GI50 [10]: 14.8 µM
- LC50 [10]: > 50.1 µM
- TGI ([10]; read-out: pTGI (converted)): > 50.1 µM
- GI50 [11]: 19.1 µM
- LC50 [11]: > 50.1 µM
- TGI ([11]; read-out: pTGI (converted)): > 50.1 µM
- GI50 [12]: 5.25 µM
- LC50 [12]: > 50.1 µM
- TGI ([12]; read-out: pTGI (converted)): 24 µM
- growth at 10 µM [13]: 59.6%
- growth at 10 µM [14]: 84.9%
- growth at 10 µM [15]: 91.7%
- GI50 [16]: 14.5 µM
- CC50 [16, 30]: > 50.1 µM
- TGI ([16]; read-out: pTGI (converted)): > 50.1 µM
- GI50 [17]: 14.1 µM
- CC50 [17, 30]: > 50.1 µM
- TGI ([17]; read-out: pTGI (converted)): > 50.1 µM
- GI50 [18]: 20 µM
- LC50 [18]: > 50.1 µM
- TGI ([18]; read-out: pTGI (converted)): > 50.1 µM
- GI50 [19]: 16.6 µM
- LC50 [19]: > 50.1 µM
- TGI ([19]; read-out: pTGI (converted)): > 50.1 µM
- growth at 10 µM [20]: 95.2%
- growth at 10 µM [21]: 8.01%
- growth at 10 µM [22]: 109%
- GI50 [23]: > 50.1 µM
- CC50 [23, 30]: > 50.1 µM
- TGI ([23]; read-out: pTGI (converted)): > 50.1 µM
- GI50 [24]: 13.5 µM
- LC50 [24]: > 50.1 µM
- TGI ([24]; read-out: pTGI (converted)): 37.2 µM
- GI50 [25]: 13.5 µM
- LC50 [25]: > 50.1 µM
- TGI ([25]; read-out: pTGI (converted)): > 50.1 µM
- LC50 [26]: 29.5 µM
- GI50 ([26]; read-out: GI50): 0.162 µM
- GI50 ([26]; read-out: pGI50 (converted)): 0.162 µM
- TGI ([26]; read-out: pTGI (converted)): 2.45 µM
- growth at 10 µM [27]: 92.1%
- growth at 10 µM [28]: 92.3%
- GI50 [29]: 15.5 µM
- LC50 (concentration giving 50% net cell kill) [29]: > 50.1 µM
- TGI ([29]; read-out: pTGI (converted)): > 50.1 µM
